Reference: ChEMBL document CHEMBL1155541, “Discovery of 6-chloro-2-trifluoromethyl-7-aryl-7H-imidazo[1,2-a]imidazol-3-ylmethylamines, a novel class of corticotropin-releasing factor receptor type 1 (CRF1R) antagonists” (Bioorg Med Chem Lett, 2010)
The source made the active and inactive calls. The rule behind the calls is not given here.

Key:
[1] = biological target: T1, Corticotropin-releasing factor receptor 1 (Homo sapiens, UniProt P34998); assay: Displacement of [125I] Tyr-o-CRF from human […] expressed in human IMR-32 cells after 100 mins; assay type: cell-based
T1 sequence (P34998 whole entry): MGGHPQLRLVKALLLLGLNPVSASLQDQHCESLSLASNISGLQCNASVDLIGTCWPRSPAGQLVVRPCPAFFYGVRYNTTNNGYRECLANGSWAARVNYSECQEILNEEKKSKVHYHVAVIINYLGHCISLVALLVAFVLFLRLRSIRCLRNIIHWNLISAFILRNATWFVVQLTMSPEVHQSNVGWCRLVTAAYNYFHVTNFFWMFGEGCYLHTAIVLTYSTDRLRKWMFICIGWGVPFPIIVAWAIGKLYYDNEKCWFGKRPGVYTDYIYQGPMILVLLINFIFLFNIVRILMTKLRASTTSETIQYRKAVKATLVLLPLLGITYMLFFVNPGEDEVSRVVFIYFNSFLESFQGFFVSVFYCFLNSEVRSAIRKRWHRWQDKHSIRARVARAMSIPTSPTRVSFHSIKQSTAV
Procedure, shortened: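 Membranes from transformed IMR-32 cells incubated with 100 pM [125I]Tyr-o-CRF and increasing test-compound concentrations, 100 min, 25 °C. Buffer: 50 mM Tris pH 7.2, 10 mM MgCl2, 0.5% BSA, 0.005% Triton X-100, aprotinin, leupeptin. Stopped with ice-cold 50 mM Tris pH 7.4, 0.2% BSA. Nonspecific binding defined with o-CRF. Values given as Ki.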

[2] = biological target: T2, Corticotropin-releasing factor receptor 1 (Homo sapiens) (UniProt P34998); assay: Antagonist activity at human CRF1 receptor expressed in human IMR-32 cells assessed as inhibition of CRF-stimulated cAMP production; assay type: functional, cell-based
T2 sequence (whole entry): T1 sequence (P34998 whole entry)

| Ki [1] | Activity [2] | SMILES |
| --- | --- | --- |
| 260 nM | Active | CCCN(Cc1cccc(F)c1)Cc1c(C(F)(F)F)nc2n(-c3c(C)cc(C)cc3C)c(Cl)cn12 |
| 21 nM | Active | CCCN(CCc1ccccc1)Cc1c(C(F)(F)F)nc2n(-c3c(C)cc(C)cc3C)c(Cl)cn12 |
| 4300 nM | Active | Cc1cc(C)c(-n2c(Cl)cn3c(CN(C)CCc4ccccn4)c(C(F)(F)F)nc23)c(C)c1 |
| 13 nM | Active | C=CCN(CC=C)Cc1c(C(F)(F)F)nc2n(-c3c(C)cc(C)cc3C)c(Cl)cn12 |
| 12 nM | Active | Cc1cc(C)c(-n2c(Cl)cn3c(CN(CCC(F)(F)F)Cc4ccc(Cl)cc4)c(C(F)(F)F)nc23)c(C)c1 |
| 5800 nM | Active | Cc1cc(C)c(-n2c(Cl)cn3c(CN4CCCC(C)C4)c(C(F)(F)F)nc23)c(C)c1 (stereo not given) |
| 3200 nM | Active | Cc1cc(C)c(-n2c(Cl)cn3c(CN4CCC(C)CC4)c(C(F)(F)F)nc23)c(C)c1 |
| 350 nM | Active | CCN(Cc1ccccc1)Cc1c(C(F)(F)F)nc2n(-c3c(C)cc(C)cc3C)c(Cl)cn12 |
| > 7000 nM | Active | Cc1cc(C)c(-n2c(Cl)cn3c(CN4CCCC4c4ccccc4)c(C(F)(F)F)nc23)c(C)c1 (stereo not given) |
| 6.3 nM | Active | Cc1cc(C)c(-n2c(Cl)cn3c(CN(CCC4CC4)CC(F)(F)F)c(C(F)(F)F)nc23)c(C)c1 |
| 9 nM | Active | CCN(Cc1c(C(F)(F)F)nc2n(-c3c(C)cc(C)cc3C)c(Cl)cn12)CC1CC1 |
| 1700 nM | Active | Cc1cc(C)c(-n2c(Cl)cn3c(CN4CCOCC4)c(C(F)(F)F)nc23)c(C)c1 |
| 5.2 nM | Active | Cc1cc(C)c(-n2c(Cl)cn3c(CN(CC4CC4)CC(F)(F)F)c(C(F)(F)F)nc23)c(C)c1 |
| 61 nM | Active | CCCN(CC1CC1)C(=O)c1c(C)nc2n(-c3c(C)cc(C)cc3C)c(Cl)cn12 |
| 16 nM | Active | CCN(Cc1c(C(F)(F)F)nc2n(-c3c(C)cc(C)cc3C)c(Cl)cn12)CC1CCC1 |
| 1600 nM | Active | Cc1cc(C)c(-n2c(Cl)cn3c(CN4CCCCC4C)c(C(F)(F)F)nc23)c(C)c1 (stereo not given) |
| 53 nM | Active | CCCN(CCC1CC1)Cc1c(C(F)(F)F)nc2n(-c3c(C)cc(C)cc3C)c(Cl)cn12 |
| 160 nM | Active | Cc1cc(C)c(-n2c(Cl)cn3c(CN(C)Cc4ccccc4)c(C(F)(F)F)nc23)c(C)c1 |
| 150 nM | Active | CCCN(Cc1ccc([N+](=O)[O-])cc1)Cc1c(C(F)(F)F)nc2n(-c3c(C)cc(C)cc3C)c(Cl)cn12 |
| 1900 nM | Active | Cc1cc(C)c(-n2c(Cl)cn3c(CN(CCc4ccccc4)CCC(F)(F)F)c(C(F)(F)F)nc23)c(C)c1 |

| Ki [1] | Activity [2] | SMILES |
| --- | --- | --- |
| 4800 nM | Active | CCN(Cc1ccccc1C)Cc1c(C(F)(F)F)nc2n(-c3c(C)cc(C)cc3C)c(Cl)cn12 |
| 4.2 nM | Active | CCCN(Cc1c(C(F)(F)F)nc2n(-c3c(C)cc(C)cc3Cl)c(Cl)cn12)CC1CC1 |
| 160 nM | Active | Cc1cc(C)c(-n2c(Cl)cn3c(CN(Cc4ccc(F)cc4)CC(F)(F)F)c(C(F)(F)F)nc23)c(C)c1 |
| 760 nM | Active | Cc1cc(C)c(-n2c(Cl)cn3c(CN4CC=CCC4)c(C(F)(F)F)nc23)c(C)c1 |
| 4.5 nM | Active | C=CCN(CCC)Cc1c(C(F)(F)F)nc2n(-c3c(C)cc(C)cc3C)c(Cl)cn12 |
| 130 nM | Active | CCCCN(Cc1ccccc1)Cc1c(C(F)(F)F)nc2n(-c3c(C)cc(C)cc3C)c(Cl)cn12 |
| 1900 nM | Active | Cc1cc(C)c(-n2c(Cl)cn3c(CN(C)CCc4cccnc4)c(C(F)(F)F)nc23)c(C)c1 |
| 350 nM | Active | Cc1cc(C)c(-n2c(Cl)cn3c(CN(CCc4ccccc4)CC(F)(F)F)c(C(F)(F)F)nc23)c(C)c1 |
| 28 nM | Active | CCCN(Cc1ccc(Cl)cc1)Cc1c(C(F)(F)F)nc2n(-c3c(C)cc(C)cc3C)c(Cl)cn12 |
| 310 nM | Active | CCCCN(C)Cc1c(C(F)(F)F)nc2n(-c3c(C)cc(C)cc3C)c(Cl)cn12 |
| 43 nM | Active | Cc1cc(C)c(-n2c(Cl)cn3c(CN(CCC(F)(F)F)Cc4ccccc4)c(C(F)(F)F)nc23)c(C)c1 |
| 12 nM | Active | CCCN(CCC(F)(F)F)Cc1c(C(F)(F)F)nc2n(-c3c(C)cc(C)cc3C)c(Cl)cn12 |
| 5.3 nM | Active | CCCN(Cc1c(C(F)(F)F)nc2n(-c3c(C)cc(C)cc3C)c(Cl)cn12)CC1CCC1 |
| 180 nM | Active | Cc1cc(C)c(-n2c(Cl)cn3c(CN(C)Cc4ccco4)c(C(F)(F)F)nc23)c(C)c1 |
| 920 nM | Active | Cc1cc(C)c(-n2c(Cl)cn3c(CN4CCSCC4)c(C(F)(F)F)nc23)c(C)c1 |
| 8.3 nM | Active | CCCN(Cc1c(C(F)(F)F)nc2n(-c3c(C)cc(C)cc3C)c(Cl)cn12)CC(F)(F)F |
| 67 nM | Active | C=C(C)CN(CC)Cc1c(C(F)(F)F)nc2n(-c3c(C)cc(C)cc3C)c(Cl)cn12 |
| 440 nM | Active | CCCN(Cc1c(C(F)(F)F)nc2n(-c3c(C)cc(C)cc3C)c(Cl)cn12)CC(F)(F)C(F)(F)F |
| 49 nM | Active | Cc1cc(C)c(-n2c(Cl)cn3c(CN(CCC(F)(F)F)Cc4cccc(F)c4)c(C(F)(F)F)nc23)c(C)c1 |
| 170 nM | Active | CCCN(Cc1ccccc1)Cc1c(C(F)(F)F)nc2n(-c3c(C)cc(C)cc3C)c(Cl)cn12 |

| Ki [1] | Activity [2] | SMILES |
| --- | --- | --- |
| 9.1 nM | Active | CCCN(Cc1c(C(F)(F)F)nc2n(-c3c(C)cc(C)cc3C)c(Cl)cn12)CC1CC1 |
| 78 nM | Active | CCCCN(CC)Cc1c(C(F)(F)F)nc2n(-c3c(C)cc(C)cc3C)c(Cl)cn12 |
| 13 nM | Active | CCN(CCC1CC1)Cc1c(C(F)(F)F)nc2n(-c3c(C)cc(C)cc3C)c(Cl)cn12 |
| 150 nM | Active | Cc1cc(C)c(-n2c(Cl)cn3c(CN(C)CCc4ccccc4)c(C(F)(F)F)nc23)c(C)c1 |
| 190 nM | Active | Cc1cc(C)c(-n2c(Cl)cn3c(CN4CCCC4Cc4ccccc4)c(C(F)(F)F)nc23)c(C)c1 (stereo not given) |
| 110 nM | Active | Cc1cc(C)c(-n2c(Cl)cn3c(CN(CCC4CC4)CCC(F)(F)F)c(C(F)(F)F)nc23)c(C)c1 |
| 16 nM | Active | Cc1cc(C)c(-n2c(Cl)cn3c(CN(CCC(F)(F)F)CC4CC4)c(C(F)(F)F)nc23)c(C)c1 |
| 13 nM | Active | Cc1cc(C)c(-n2c(Cl)cn3c(CN(CC4CCC4)CC(F)(F)F)c(C(F)(F)F)nc23)c(C)c1 |
| 610 nM | Active | Cc1cc(C)c(-n2c(Cl)cn3c(CN4CCC(c5ccccc5)C4)c(C(F)(F)F)nc23)c(C)c1 (stereo not given) |
| 32 nM | Active | CCCN(CCOC)Cc1c(C(F)(F)F)nc2n(-c3c(C)cc(C)cc3C)c(Cl)cn12 |
| 1200 nM | Active | Cc1cc(C)c(-n2c(Cl)cn3c(CN4CCCCC4)c(C(F)(F)F)nc23)c(C)c1 |
| 6 nM | Active | CCN(CCc1ccccc1)Cc1c(C(F)(F)F)nc2n(-c3c(C)cc(C)cc3C)c(Cl)cn12 |
| 470 nM | Active | CCCN(Cc1c(C(F)(F)F)nc2n(-c3c(C)cc(C)cc3C)ccn12)CC1CC1 |
| 69 nM | Active | CCCN(CCC)Cc1c(C(F)(F)F)nc2n(-c3c(C)cc(C)cc3C)c(Cl)cn12 |
| 34 nM | Active | Cc1cc(C)c(-n2c(Cl)cn3c(CN(CCC(F)(F)F)Cc4ccc(F)cc4)c(C(F)(F)F)nc23)c(C)c1 |
| 350 nM | Active | CCCN(Cc1ccc(F)cc1)Cc1c(C(F)(F)F)nc2n(-c3c(C)cc(C)cc3C)c(Cl)cn12 |
| 7600 nM | Active | Cc1cc(C)c(-n2c(Cl)cn3c(CN(C)CCc4ccncc4)c(C(F)(F)F)nc23)c(C)c1 |
| 13 nM | Active | CCCN(Cc1c(C(F)(F)F)nc2n(-c3ccc(C)cc3OC)c(Cl)cn12)CC1CC1 |
| 33 nM | Active | CCCN(CC1CC1)C(=O)c1c(C(F)(F)F)nc2n(-c3c(C)cc(C)cc3C)c(Cl)cn12 |
| 580 nM | Active | CCN(Cc1ccc(Cl)c(Cl)c1)Cc1c(C(F)(F)F)nc2n(-c3c(C)cc(C)cc3C)c(Cl)cn12 |
